Measured values published in ChEMBL document CHEMBL2176939, “Rapid discovery of highly potent and selective inhibitors of histone deacetylase 8 using click chemistry to generate candidate libraries” (J Med Chem, 2012).
pIC50: −log10 of the molar value. Calls of active or inactive are those of the source. The rule behind the calls is not given here.

Assays:
[1] = tested on: MT4; experiment: Growth inhibition of human MT4 cells incubated for 72 hrs by MTS assay; type: functional; conditions: MT4, 72 h
Method in brief: (§1)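 Cells plated at 2 × 10⁵ cells/well in culture medium and exposed to inhibitor for 72 h at 37 °C under 5% CO₂. MTS was then added for 2 h, with absorbance read at 490 nm against a 650 nm reference. Wells were also read at compound addition (T₀). % growth = 100[(T − T₀)/(C − T₀)], or […]. GI₅₀ is where % growth = 50.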

[2] = target: T1, Histone deacetylase 8 (Homo sapiens, UniProt Q9BY41); experiment: Inhibition of HDAC8 by fluorometric assay
T1 sequence (Q9BY41 whole entry): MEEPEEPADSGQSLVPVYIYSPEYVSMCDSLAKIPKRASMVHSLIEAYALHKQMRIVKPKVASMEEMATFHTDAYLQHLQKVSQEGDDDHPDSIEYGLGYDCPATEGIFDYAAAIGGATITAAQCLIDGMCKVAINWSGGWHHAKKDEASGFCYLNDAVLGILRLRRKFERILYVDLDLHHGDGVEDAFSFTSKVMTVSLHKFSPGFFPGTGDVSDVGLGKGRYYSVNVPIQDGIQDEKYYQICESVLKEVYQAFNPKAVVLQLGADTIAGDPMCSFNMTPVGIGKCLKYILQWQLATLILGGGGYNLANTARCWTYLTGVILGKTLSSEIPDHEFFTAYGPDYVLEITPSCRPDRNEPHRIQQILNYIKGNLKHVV

[3] = tested on: Jurkat; experiment: Growth inhibition of human Jurkat cells incubated for 72 hrs by MTS assay; type: functional; method in brief: as §1
[4] = target: Histone deacetylase 2 (Homo sapiens, UniProt Q92769); experiment: Inhibition of HDAC2 by fluorometric assay
Histone deacetylase 2, sequence (Q92769 whole entry): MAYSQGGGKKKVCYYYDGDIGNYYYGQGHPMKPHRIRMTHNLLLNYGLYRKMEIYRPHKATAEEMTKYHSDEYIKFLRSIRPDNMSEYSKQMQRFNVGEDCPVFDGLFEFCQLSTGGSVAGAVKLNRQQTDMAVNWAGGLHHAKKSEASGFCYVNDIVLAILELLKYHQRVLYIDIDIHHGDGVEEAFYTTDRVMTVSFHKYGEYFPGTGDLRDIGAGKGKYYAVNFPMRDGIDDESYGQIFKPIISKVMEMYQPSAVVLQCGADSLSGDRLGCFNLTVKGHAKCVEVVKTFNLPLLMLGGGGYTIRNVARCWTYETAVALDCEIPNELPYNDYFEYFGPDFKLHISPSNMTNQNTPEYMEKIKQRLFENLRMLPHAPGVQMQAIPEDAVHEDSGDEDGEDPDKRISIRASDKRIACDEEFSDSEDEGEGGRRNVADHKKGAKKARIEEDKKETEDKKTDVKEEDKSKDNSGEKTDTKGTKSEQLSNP

[5] = Growth inhibition of human PBMC PB-O cells incubated for 72 hrs by MTS assay; type: cell-based; method in brief: as §1
[6] = tested on: MT2; experiment: Growth inhibition of human MT2 cells incubated for 72 hrs by MTS assay; type: functional; conditions: MT2, 72 h; method in brief: as §1
[7] = tested on: HH; experiment: Growth inhibition of human HH cells incubated for 72 hrs by MTS assay; type: functional; method in brief: as §1
[8] = Growth inhibition of human LAN1 cells incubated for 72 hrs by MTS assay; type: functional; conditions: LAN1, 72 h; method in brief: as §1
[9] = target: Histone deacetylase (Homo sapiens) (UniProt Q13547+O15379+Q9UBN7+Q92769+Q9UQL6+Q8WUI4+Q9BY41+Q96DB2+P56524+Q9UKV0+Q969S8); experiment: Inhibition of HDAC in human HeLa cells nuclear extracts at 3 uM by fluorometric assay; type: cell-free
Method in brief: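 Total HDAC activity of HeLa nuclear extract was measured with a commercial fluorometric deacetylase kit, following the supplier's protocol. Compounds were screened at 3 μM, including crude click-reaction triazoles diluted without purification. Fluorescence was read at ex 360 / em 460 nm, and % inhibition was calculated relative to uninhibited control wells.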

[10] = target: Histone deacetylase 4 (Homo sapiens, UniProt P56524); experiment: Inhibition of HDAC4 by fluorometric assay
Histone deacetylase 4, sequence (P56524 whole entry): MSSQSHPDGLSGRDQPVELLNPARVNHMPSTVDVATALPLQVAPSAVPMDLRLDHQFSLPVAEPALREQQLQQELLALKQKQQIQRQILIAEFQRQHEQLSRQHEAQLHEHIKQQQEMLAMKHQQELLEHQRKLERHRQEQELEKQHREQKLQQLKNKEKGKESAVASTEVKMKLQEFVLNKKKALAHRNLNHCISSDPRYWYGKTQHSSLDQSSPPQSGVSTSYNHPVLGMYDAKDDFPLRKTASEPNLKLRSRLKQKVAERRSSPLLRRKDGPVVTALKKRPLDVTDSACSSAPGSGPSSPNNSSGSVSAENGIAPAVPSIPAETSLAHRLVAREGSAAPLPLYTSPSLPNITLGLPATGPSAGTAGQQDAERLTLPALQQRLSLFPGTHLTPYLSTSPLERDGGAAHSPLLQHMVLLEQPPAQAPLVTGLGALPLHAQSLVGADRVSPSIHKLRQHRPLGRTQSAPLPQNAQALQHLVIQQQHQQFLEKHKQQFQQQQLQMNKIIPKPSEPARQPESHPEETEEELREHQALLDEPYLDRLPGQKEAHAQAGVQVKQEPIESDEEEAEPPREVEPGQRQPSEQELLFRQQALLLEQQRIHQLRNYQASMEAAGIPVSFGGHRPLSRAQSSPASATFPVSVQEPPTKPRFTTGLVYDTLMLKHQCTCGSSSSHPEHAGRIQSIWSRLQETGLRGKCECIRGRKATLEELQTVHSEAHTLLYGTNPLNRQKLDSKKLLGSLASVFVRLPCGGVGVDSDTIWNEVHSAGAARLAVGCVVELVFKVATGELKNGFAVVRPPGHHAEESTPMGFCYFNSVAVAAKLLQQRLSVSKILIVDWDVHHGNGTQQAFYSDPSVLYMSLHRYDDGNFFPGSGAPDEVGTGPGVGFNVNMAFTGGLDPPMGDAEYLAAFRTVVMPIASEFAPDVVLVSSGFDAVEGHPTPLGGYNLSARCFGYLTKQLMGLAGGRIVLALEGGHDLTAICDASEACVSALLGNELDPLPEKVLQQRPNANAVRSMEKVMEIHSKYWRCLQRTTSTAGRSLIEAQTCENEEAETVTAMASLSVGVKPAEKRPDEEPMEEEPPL

[11] = target: T2, Protein deacetylase HDAC6 (Homo sapiens, UniProt Q9UBN7); experiment: Inhibition of HDAC6 by fluorometric assay
T2 sequence (Q9UBN7 whole entry): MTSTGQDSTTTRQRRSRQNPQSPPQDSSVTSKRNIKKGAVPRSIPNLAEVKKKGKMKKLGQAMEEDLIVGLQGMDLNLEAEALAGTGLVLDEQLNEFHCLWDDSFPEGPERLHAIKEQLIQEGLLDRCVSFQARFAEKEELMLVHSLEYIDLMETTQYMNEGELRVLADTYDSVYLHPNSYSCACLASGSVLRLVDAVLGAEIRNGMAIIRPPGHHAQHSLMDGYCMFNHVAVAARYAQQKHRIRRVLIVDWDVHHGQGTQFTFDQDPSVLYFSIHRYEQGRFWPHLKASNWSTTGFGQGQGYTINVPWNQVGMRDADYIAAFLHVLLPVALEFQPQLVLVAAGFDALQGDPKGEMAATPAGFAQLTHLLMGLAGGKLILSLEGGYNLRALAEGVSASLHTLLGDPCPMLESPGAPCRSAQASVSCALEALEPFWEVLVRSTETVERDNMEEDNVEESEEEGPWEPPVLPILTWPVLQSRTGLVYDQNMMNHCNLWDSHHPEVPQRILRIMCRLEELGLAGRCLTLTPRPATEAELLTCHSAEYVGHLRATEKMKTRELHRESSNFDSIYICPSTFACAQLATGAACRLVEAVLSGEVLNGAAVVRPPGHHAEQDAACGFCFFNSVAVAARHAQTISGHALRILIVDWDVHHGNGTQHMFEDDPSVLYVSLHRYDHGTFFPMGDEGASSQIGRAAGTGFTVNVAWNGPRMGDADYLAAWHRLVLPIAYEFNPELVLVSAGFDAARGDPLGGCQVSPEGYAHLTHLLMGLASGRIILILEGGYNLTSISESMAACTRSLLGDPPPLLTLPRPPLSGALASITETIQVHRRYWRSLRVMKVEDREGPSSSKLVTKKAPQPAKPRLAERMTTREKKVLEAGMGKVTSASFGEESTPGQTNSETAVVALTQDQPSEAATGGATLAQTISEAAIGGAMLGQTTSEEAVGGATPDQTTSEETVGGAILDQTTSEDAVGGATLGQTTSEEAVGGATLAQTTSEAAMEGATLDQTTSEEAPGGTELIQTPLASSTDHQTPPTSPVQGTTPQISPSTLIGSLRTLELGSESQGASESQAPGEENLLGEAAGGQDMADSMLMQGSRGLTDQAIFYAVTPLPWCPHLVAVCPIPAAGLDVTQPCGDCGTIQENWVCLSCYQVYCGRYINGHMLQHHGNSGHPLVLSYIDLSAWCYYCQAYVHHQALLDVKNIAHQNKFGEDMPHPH

[12] = tested on: NB1; experiment: Growth inhibition of human NB-1 cells incubated for 72 hrs by MTS assay; type: functional; conditions: NB1, 72 h; method in brief: as §1
[13] = target: Histone deacetylase; experiment: Inhibition of HDAC in human HeLa cells nuclear extracts by fluorometric assay; type: cell-based
[14] = Growth inhibition of human PBMC PB-N cells incubated for 72 hrs by MTS assay; type: cell-based; method in brief: as §1
[15] = target: Histone deacetylase 1 (Homo sapiens, UniProt Q13547); experiment: Inhibition of HDAC1 by fluorometric assay
Histone deacetylase 1, sequence (Q13547 whole entry): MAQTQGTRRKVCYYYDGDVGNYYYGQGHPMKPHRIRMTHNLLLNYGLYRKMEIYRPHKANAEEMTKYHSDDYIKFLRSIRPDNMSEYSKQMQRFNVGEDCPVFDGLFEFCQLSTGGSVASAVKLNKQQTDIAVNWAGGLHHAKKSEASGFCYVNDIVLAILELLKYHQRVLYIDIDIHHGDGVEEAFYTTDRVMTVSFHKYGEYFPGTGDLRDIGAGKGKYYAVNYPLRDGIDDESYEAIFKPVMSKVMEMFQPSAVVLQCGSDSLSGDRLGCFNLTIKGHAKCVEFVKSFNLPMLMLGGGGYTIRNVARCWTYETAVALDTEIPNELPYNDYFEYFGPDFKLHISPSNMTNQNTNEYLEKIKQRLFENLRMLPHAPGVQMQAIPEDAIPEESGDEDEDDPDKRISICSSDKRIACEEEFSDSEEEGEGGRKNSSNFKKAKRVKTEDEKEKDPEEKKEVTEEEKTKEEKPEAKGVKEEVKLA

| Compound | GI50 [1] [µM] | pIC50 [2] | GI50 [3] [µM] | pIC50 [4] | GI50 at 72 h [5] [µM] | GI50 [6] [µM] | GI50 [7] [µM] | GI50 [8] [µM] | inhibition [9] | pIC50 [10] | pIC50 [11] | GI50 [12] [µM] | IC50 [13] [µM] | GI50 at 72 h [14] [µM] | pIC50 [15] |
| --- | --- | --- | --- | --- | --- | --- | --- | --- | --- | --- | --- | --- | --- | --- | --- |
| O=C(NO)c1cccc(-c2cn(CCc3ccccc3)nn2)c1 | 30 | 6.74 | 11 | 4.12 | > 100 | 19 | 79 | 27 | inactive | < 4.00 | 5.49 | 39 | 23 | > 100 | < 4.00 |
| COc1ccc(Cn2ccc3ccc(C(=O)NO)cc32)cc1 | 25 | – | 11 | – | 97 | 15 | > 100 | 3.9 | – | – | – | 14 | – | > 100 | – |
| O=C(NO)c1cccc(-c2cn(CSc3ccccc3)nn2)c1 | 15 | – | 7.6 | – | > 100 | 11 | 23 | 6.4 | inactive | – | – | 12 | – | > 100 | – |
| O=C(NO)c1cccc(-c2cn(CCc3ccsc3)nn2)c1 | – | 7.00 | – | < 4.00 | – | – | – | – | inactive | < 4.00 | 5.96 | – | 44 | – | < 4.00 |
| O=C(NO)c1cccc(-c2cn(Cc3ccccc3)nn2)c1 | – | 6.46 | – | 4.19 | – | – | – | – | inactive | 4.52 | 5.10 | – | 37 | – | 4.39 |
